# Test results published in PubChem BioAssay AID504382 (The Scripps Research Institute Molecular Screening Center, 2011).
# In all, about 2,500 compounds went through this assay and about 460 (18%) were called active. These entries were drawn from the full list. Values without a mark were called inactive.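 How the source made its calls: active means mean activation above a cutoff of low control average plus 3 SD from the earlier screen (cut at about 12% in these data); inactive means the rest.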
# Assay: IANBD-channel fluorescence artefacts in buffer – biochemical, artefact control for cardiac RTF calcium sensitizer project, confirmation (AID 504382)
# Details: IANBD fluorescence interference counterscreen, EC20 Ca2+, at 7.2 µM, active compounds read high, scaled: EC20 calcium 0, EC100 calcium 100
# Method in brief: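 timing = compound incubation 15 min at 25 °C before fluorescence reading | technique = fluorescence at 480 nm excitation, 540 nm emission | evaluation = interference relative to controls | replication = triplicate wells per compound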
row,Structure (SMILES),fluorescence artifact activation
1,CC[n+]1c(/C=C2\Sc3ccccc3N2C)ccc2cccc(C)c21,0.11%
2,Cc1cc(C)nc(NC(=O)c2ccc(Cl)c(Cl)c2)n1,0.33%
3,CC(Sc1nnc(NCc2ccccc2)s1)C(=O)Nc1ccc2c(c1)C(=O)c1ccccc1C2=O (stereo not given),49% (active)
4,COCCNC(=O)C(c1ccc(C)o1)N(Cc1ccc(F)cc1)C(=O)Cn1nnc2ccccc21 (stereo not given),0.43%
5,COCC(=O)NC1CCN(S(=O)(=O)c2cccc(C(C)=O)c2)CC1,3.2%
6,CC(=O)NC(Cc1ccc(F)c(F)c1)C(=O)NC1CCN(S(=O)(=O)c2ccc(C)cc2)CC1 (stereo not given),-0.07%
7,COc1ccc(OC)c(NC(=O)NCCc2cccc(Cl)c2)c1,0.03%
8,O=C(CN1CCN(c2ccccc2F)CC1)NCc1ccc(Cl)cc1,0.16%
9,c1ccc(-n2ncc(-c3nn[nH]n3)n2)cc1,48.8% (active)
10,Cc1cccc(OCCNc2ccc(C(F)(F)F)cc2[N+](=O)[O-])c1,43.7% (active)
11,CC1(C)CC2CC(C)(CN2CC(=O)C(C#N)c2ccccc2)C1 (stereo not given),0.12%
12,O=c1[nH]c2ccccc2nc1/C=C/c1ccccc1,119% (active)
13,CCSc1nnc(-c2sc3nnc(-c4ccccc4)c(-c4ccccc4)c3c2N)o1,0.15%
14,Cc1cc(=O)oc2c3c(cc(OCC(=O)NCc4ccccn4)c12)OC(C)(C)CC3,0.25%
15,Clc1cccc(C[n+]2cc(-c3ccccc3)n3c2CCC3)c1,-0.06%
16,CC1CN/C(=C\C(=O)c2ccc(Br)cc2)C(=O)N1 (stereo not given),-0.09%
17,O=C(Cc1ccccc1)Nc1cccc(-c2nc3ncccc3o2)c1,0.02%
18,CCOc1ccccc1N1CCN(CC(=O)N(CC(C)C)c2c(N)n(CC(C)C)c(=O)[nH]c2=O)CC1,13.8% (active)
19,O=C(NCc1ccco1)c1cc(-c2cccc(Cl)c2)on1,0.3%
20,CCC1(O)C(=O)OCc2c1cc1n(c2=O)Cc2cc3cc(O)ccc3nc2-1 (stereo not given),0.27%

row,Structure (SMILES),fluorescence artifact activation
1,NC(=O)c1ccc(NC(=O)COC(=O)c2c3c(nc4ccccc24)/C(=C\c2ccc4c(c2)OCO4)CCC3)cc1,0.16%
2,O=C(NCC1CCCO1)c1cccc2c1C(=O)c1ccc(N3CCC(Cc4ccccc4)CC3)cc1S2(=O)=O (stereo not given),0.63%
3,O=C(CC1C(=O)N(c2ccc(Cl)cc2)C(=S)N1CCc1ccncc1)Nc1ccc(F)cc1 (stereo not given),-0.02%
4,O=C(COC(=O)/C=C/c1ccccc1[N+](=O)[O-])NNC(=O)c1ccc(F)cc1,0.09%
5,CCN(CC)c1ccc2cc(C(=O)NCc3ccc(F)cc3)c(=N)oc2c1,17.9% (active)
6,CCOc1ccc(NC(=O)C2CCN(S(=O)(=O)c3cccnc3)CC2)cc1,-0.04%
7,N#CC1=C(N)OC2=C(CC/C2=C\c2ccccc2Cl)C1c1ccccc1Cl (stereo not given),125% (active)
8,COc1ccc2nc(-c3ccccn3)[nH]c2c1,20.2% (active)
9,CC[n+]1c(/C=C/N(C)c2ccccc2)oc2ccc(F)cc21,0.51%
10,CN(Cc1ccccc1)C(=O)N1CCOCC1,0.11%
11,COc1ccc(OC)c(S(=O)(=O)N2CCC(C(=O)NCc3ccccn3)CC2)c1,1.09%
12,CCC(Oc1cc(Cl)ccc1Cl)C(=O)NNC(=O)CCC(=O)O (stereo not given),0.03%
13,Cc1ccc(Cl)c(NC(=O)CN(C)CC(=O)Nc2ccc(F)c(F)c2F)c1Cl,0.02%
14,COc1ccccc1N1C(C)=CC(=C(C#N)c2nc3ccccc3s2)C=C1C,0.18%
15,COc1ccccc1NC(=O)/C=C/C(=O)O,0.29%
16,Cn1c(C(=O)NCCCN2CCCCCC2)cc2c(=O)n(C)c3ccccc3c21,3.34%
17,CCn1cc([N+](=O)[O-])c(C(=O)Nc2ccn(Cc3ccccc3)n2)n1,1.63%
18,O=c1[nH]ncc2c3ccccc3n(Cc3cccc(Cl)c3)c12,-0.06%
19,CCn1c(O)c(/C=N/N=C/c2ccccc2)c2ccc(C3=NNC(=O)CC3)cc21,0.02%
20,Cc1ccc(S(=O)(=O)/N=C2/NC(=O)/C(=C/c3cc([N+](=O)[O-])ccc3O)S2)cc1,1.59%

row,Structure (SMILES),fluorescence artifact activation
1,Cc1cc2nc3c(=O)n(CCc4ccccc4)c(=O)[nH]c3nc2cc1N,0.7%
2,COc1cc(C(=O)NCc2nnc(SCC(=O)Nc3ccc4c(c3)OCO4)o2)cc(OC)c1OC,35.2% (active)
3,CC1=C(C(=O)OCCCCCl)C(c2cc3c(cc2Br)OCO3)NC(=O)N1 (stereo not given),-0.02%
4,Cc1ccc(NC(=S)Nc2ccc3nc(-c4ccccn4)c(-c4ccccn4)nc3c2)cc1C,0%
5,Cc1cc(NC(=O)CN2C(=O)[C@@H]3[C@H](C2=O)[C@@H]2C[C@H]3C(Br)C2Br)no1 (stereo not given in full),19.4% (active)
6,O=[N+]([O-])c1cc(-c2ccn[nH]2)ccc1Cl,-0.08%
7,COC(=O)C1=C(CSc2nc3c(cc2C#N)CN(C)CC3)OC(N)=C(C#N)C1c1ccc(F)cc1 (stereo not given),-0.02%
8,COc1cc(/C=C2/SC(=S)N(Cc3ccccc3)C2=O)cc(Cl)c1O,1800% (active)
9,COc1cc(C(=O)Oc2ccccc2/C=N/NC(=O)c2ccc(Cl)cc2)cc(OC)c1OC,11.5%
10,O=C(COC(=O)C1CC2C=CC1C2)Nc1cccc(S(=O)(=O)N2CCCCCC2)c1 (stereo not given),-0.04%
11,CC(C)CC1=NN2C(=N)/C(=C\c3coc4ccccc4c3=O)C(=O)N=C2S1,2.69%
12,C/C(=N/NS(=O)(=O)c1ccccc1)c1ccc(NC(=O)C2CC2)cc1,6.01%
13,CC1CN(CCCCOc2ccc3ccccc3c2)CC(C)O1 (stereo not given),0.12%
14,CC(/C=C/c1ccc(N(C)C)cc1)=N/N=C1/NC(=O)CC(C(=O)Nc2ccc(Cl)cc2)S1 (stereo not given),0.15%
15,COc1ccc(N2CCN(c3ccc([N+](=O)[O-])cc3Cl)CC2)cc1,18.2% (active)
16,O=C(Nc1cc2c3c(c1)CC(=O)N3CCC2)C1CC1,0.03%
17,CCN(C(=O)c1cnc(NC(C)C)cc1C(F)(F)F)c1ccc(Cl)cc1,-0.05%
18,c1ccc(CCCN2CCN(c3ccccc3)CC2)cc1,0%
19,Cc1ccc(-c2nc3sc(C#N)c(N)n3c(=O)c2C#N)cc1,0.13%
20,Cc1cccc(N2C(=O)c3cccc4c(N)ccc(c34)C2=O)c1,0.02%
